The source of these data is ChEMBL document CHEMBL3525967, “In vitro glucuronidation of the antibacterial triclocarban and its oxidative metabolites” (Drug Metab Dispos, 2012).

Holding throughout (type): ADME
The target of series [1] is T1, UDP-glucuronosyltransferase 1A3 (Homo sapiens, UniProt P35503).
T1 sequence (P35503 whole entry): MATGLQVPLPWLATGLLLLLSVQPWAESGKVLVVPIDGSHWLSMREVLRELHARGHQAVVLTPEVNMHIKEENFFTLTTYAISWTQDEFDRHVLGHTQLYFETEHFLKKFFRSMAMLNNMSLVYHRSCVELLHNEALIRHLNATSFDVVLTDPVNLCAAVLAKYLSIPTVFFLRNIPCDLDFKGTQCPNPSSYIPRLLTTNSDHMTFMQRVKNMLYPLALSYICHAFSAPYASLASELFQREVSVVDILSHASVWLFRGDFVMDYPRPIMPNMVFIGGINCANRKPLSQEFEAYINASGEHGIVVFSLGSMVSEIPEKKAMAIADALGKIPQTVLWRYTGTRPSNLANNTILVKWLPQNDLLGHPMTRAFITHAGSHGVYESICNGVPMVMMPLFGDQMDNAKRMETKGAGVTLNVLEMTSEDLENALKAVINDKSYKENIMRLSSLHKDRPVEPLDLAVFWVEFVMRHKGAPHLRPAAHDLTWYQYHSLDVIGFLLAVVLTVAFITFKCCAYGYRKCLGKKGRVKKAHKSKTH
In words: Drug metabolism assessed as human UGT1A3-mediated glucuronidation expressed in baculovirus infected insect sf9 cells incubated for 5 mins prior to UDPGA addition measured after 5 to 30 mins by LC-UV analysis. Summed up:
(§1)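 Microsomes or Sf-9 Supersomes (5 µg protein in 200 µL 100 mM potassium phosphate pH 7.4) pre-treated with alamethicin on ice 15 min; substrate 10 µM final (2% DMSO), MgCl2 and saccharolactone 10 mM each; 5 min preincubation at 37 °C, then UDPGA to start. Samples taken at 5, 10, 15, 30 min (or 2, 5, 10, 15 min) into ACN with internal standard; LC-UV-ESI-MS/MS.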

For series [2], the target named is T2, UDP-glucuronosyltransferase 1A1 (Homo sapiens, UniProt P22309).
T2 sequence (P22309 whole entry): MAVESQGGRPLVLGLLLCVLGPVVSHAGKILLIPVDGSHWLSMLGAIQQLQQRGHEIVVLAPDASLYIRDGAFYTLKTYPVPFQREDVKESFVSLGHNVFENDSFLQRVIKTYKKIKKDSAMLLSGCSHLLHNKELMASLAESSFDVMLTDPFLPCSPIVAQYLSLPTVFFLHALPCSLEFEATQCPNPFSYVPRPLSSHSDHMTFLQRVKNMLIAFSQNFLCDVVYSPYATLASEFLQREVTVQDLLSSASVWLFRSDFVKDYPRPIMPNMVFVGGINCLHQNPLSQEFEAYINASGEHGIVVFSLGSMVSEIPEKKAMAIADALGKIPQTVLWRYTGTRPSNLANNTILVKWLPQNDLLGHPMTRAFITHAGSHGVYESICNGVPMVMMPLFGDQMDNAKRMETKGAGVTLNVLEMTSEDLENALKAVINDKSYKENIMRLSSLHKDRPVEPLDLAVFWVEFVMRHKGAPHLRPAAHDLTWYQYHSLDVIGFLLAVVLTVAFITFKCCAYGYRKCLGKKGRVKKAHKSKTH
In words: Drug metabolism assessed as human UGT1A1-mediated glucuronidation expressed in baculovirus infected insect sf9 cells incubated for 5 mins prior to UDPGA addition measured after 5 to 30 mins by LC-UV analysis. Summed up:
as §1

In series [3] the target is T3, UDP-glucuronosyltransferase 1A6 (Homo sapiens, UniProt P19224).
T3 sequence (P19224 whole entry): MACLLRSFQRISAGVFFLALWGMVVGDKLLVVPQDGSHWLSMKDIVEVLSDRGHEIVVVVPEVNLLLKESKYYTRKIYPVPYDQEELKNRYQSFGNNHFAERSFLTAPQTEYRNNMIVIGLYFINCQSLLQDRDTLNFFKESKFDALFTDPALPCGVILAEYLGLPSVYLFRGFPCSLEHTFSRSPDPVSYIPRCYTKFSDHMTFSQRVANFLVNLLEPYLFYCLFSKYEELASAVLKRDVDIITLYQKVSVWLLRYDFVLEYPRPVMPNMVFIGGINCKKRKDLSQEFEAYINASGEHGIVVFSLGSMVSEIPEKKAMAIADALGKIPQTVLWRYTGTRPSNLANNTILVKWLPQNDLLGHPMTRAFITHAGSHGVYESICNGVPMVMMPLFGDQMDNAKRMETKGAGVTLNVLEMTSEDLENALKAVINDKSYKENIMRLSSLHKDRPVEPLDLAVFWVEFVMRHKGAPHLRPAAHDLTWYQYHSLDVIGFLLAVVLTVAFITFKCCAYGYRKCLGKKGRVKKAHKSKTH
The experiment in a line: Drug metabolism assessed as human UGT1A6-mediated glucuronidation expressed in baculovirus infected insect sf9 cells incubated for 5 mins prior to UDPGA addition measured after 5 to 30 mins by LC-UV analysis. Summed up: as §1

Series [4] concerns the target T4, UDP-glucuronosyltransferase 1A4 (Homo sapiens, UniProt P22310).
T4 sequence (P22310 whole entry): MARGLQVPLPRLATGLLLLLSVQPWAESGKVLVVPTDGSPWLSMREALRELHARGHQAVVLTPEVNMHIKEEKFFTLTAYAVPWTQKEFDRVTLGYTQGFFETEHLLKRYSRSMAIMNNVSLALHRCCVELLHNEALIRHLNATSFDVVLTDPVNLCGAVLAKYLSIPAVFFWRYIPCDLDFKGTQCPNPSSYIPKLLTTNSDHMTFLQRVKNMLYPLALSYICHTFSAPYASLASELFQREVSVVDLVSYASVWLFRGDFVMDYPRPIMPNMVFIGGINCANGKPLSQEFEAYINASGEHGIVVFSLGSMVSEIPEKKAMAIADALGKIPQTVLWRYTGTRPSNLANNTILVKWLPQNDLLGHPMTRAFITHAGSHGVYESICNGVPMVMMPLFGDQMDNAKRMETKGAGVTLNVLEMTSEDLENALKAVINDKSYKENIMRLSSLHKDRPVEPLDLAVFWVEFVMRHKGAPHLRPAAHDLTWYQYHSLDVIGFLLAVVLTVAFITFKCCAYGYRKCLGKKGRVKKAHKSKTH
In words: Drug metabolism assessed as human UGT1A4-mediated glucuronidation expressed in baculovirus infected insect sf9 cells incubated for 5 mins prior to UDPGA addition measured after 5 to 30 mins by LC-UV analysis. Put shortly: as §1

Structures are written as SMILES.

For the compound `O=C(Nc1ccc(Cl)c(O)c1)Nc1ccc(Cl)c(Cl)c1`, the Drug metabolism in series [1] is 540 pmol/min/mg; in series [2] it was 520 pmol/min/mg; in series [3], “metabolite_not_detected”; in series [4], “metabolite_not_detected”.
As for `O=C(Nc1ccc(Cl)cc1)Nc1cc(Cl)c(Cl)cc1O`, the Drug metabolism in series [1] is 410 pmol/min/mg; in series [2] it was 820 pmol/min/mg; in series [3], “metabolite_not_detected”; in series [4], “metabolite_not_detected”.
Regarding `O=C(Nc1ccc(Cl)c(Cl)c1)Nc1ccc(Cl)cc1O`, the Drug metabolism is 390 pmol/min/mg in series [1], 850 pmol/min/mg in series [2], “metabolite_not_detected” in series [3] and “metabolite_not_detected” in series [4].
